How the values were obtained:
[1] = biological target: T1, Dual specificity mitogen-activated protein kinase kinase 4 (Homo sapiens) (UniProt P45985); test: Inhibition of MEK4 at 1 uM
T1 sequence (whole entry): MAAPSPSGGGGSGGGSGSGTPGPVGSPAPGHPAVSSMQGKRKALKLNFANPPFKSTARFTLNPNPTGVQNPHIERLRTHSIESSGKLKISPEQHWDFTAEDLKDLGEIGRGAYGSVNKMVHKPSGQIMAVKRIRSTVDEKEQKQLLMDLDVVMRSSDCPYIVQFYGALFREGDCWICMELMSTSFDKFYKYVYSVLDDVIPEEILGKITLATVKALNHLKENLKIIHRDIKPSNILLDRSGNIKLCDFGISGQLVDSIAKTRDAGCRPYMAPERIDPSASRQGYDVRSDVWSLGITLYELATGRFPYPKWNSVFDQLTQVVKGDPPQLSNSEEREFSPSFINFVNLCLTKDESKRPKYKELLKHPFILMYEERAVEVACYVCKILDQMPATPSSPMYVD

[2] = biological target: Cyclin-dependent kinase 5 (Homo sapiens) (UniProt Q00535); test: Inhibition of CDK5 at 1 uM
Sequence of Cyclin-dependent kinase 5 (Homo sapiens) (Q00535 whole entry, looked up): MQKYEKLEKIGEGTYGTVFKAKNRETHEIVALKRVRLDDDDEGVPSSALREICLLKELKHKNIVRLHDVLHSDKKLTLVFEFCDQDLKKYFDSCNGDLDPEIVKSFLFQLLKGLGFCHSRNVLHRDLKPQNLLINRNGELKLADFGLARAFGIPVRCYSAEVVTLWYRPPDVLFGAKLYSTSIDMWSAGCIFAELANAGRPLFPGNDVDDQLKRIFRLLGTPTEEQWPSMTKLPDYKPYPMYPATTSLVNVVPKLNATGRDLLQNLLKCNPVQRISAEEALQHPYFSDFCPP
Summary of the method: (§1)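 Ambit KINOMEscan screen at a single concentration across a 250–400 kinase panel, recorded as percent inhibition. Selectivity was expressed as S(90), the fraction of kinases inhibited >90%.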

[3] = biological target: Serine/threonine-protein kinase pim-1 (Homo sapiens) (UniProt P11309); test: Inhibition of PIM1 at 1 uM
Sequence of Serine/threonine-protein kinase pim-1 (Homo sapiens) (P11309 whole entry, looked up): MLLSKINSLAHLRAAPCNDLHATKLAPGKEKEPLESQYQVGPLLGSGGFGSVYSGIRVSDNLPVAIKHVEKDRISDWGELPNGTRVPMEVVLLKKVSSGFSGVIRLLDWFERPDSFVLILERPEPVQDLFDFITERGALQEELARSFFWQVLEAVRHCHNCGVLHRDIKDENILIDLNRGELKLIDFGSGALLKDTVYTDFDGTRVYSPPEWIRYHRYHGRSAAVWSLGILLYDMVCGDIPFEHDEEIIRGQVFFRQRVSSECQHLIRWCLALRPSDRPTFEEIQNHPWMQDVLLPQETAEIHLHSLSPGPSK

[4] = biological target: Aurora kinase B (Homo sapiens) (UniProt Q96GD4); test: Inhibition of AURKB at 1 uM; summary of the method: as §1
Sequence of Aurora kinase B (Homo sapiens) (Q96GD4 whole entry, the tested form may be a part): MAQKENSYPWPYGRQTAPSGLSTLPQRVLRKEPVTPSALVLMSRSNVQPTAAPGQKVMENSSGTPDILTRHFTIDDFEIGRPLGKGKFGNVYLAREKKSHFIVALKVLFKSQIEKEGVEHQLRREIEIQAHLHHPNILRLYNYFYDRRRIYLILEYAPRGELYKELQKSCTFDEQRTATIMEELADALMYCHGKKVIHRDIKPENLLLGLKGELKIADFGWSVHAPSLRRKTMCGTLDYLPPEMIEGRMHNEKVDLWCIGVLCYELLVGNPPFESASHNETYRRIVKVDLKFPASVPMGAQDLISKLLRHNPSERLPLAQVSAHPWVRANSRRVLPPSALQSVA

[5] = biological target: T2, Tyrosine-protein kinase JAK3 (Homo sapiens) (UniProt P52333); test: Inhibition of JAK3 JH1 catalytic domain at 1 uM
T2 sequence (whole entry): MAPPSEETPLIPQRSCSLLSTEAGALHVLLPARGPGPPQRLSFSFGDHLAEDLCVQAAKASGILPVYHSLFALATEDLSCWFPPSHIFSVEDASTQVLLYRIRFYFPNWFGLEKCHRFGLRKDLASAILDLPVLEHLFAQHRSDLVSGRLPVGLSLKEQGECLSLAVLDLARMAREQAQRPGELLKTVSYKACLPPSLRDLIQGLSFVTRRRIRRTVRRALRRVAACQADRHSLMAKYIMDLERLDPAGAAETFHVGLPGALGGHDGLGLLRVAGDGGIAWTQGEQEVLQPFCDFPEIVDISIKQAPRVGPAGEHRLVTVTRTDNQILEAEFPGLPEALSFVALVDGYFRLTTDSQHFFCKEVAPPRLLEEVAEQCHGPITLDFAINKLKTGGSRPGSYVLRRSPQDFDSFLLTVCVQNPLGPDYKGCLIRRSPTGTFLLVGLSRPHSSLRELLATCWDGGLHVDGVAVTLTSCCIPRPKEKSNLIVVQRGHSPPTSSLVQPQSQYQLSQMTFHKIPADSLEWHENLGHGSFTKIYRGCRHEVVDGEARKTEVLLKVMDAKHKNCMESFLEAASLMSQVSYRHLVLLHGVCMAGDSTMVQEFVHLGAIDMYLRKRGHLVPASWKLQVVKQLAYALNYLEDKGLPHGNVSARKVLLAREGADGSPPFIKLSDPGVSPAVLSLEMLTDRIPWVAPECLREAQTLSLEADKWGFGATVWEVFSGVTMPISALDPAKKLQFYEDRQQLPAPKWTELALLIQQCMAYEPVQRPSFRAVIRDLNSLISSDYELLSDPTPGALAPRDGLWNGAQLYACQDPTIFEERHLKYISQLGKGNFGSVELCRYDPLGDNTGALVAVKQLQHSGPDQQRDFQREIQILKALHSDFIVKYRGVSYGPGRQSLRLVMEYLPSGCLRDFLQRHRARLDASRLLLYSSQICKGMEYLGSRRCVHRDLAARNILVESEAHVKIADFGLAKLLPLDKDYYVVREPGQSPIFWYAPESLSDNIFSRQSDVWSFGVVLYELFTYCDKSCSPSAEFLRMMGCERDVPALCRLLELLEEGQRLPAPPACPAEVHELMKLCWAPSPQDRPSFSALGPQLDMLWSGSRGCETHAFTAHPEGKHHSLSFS
Summary of the method: (§2)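 Single-concentration screen on the Ambit KINOMEscan platform, run against a panel of 250–400 kinases. Per-kinase inhibition was also summarized as S(90), the fraction of kinases inhibited by more than 90%.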

[6] = tested on: Proto-oncogene tyrosine-protein kinase receptor Ret (Homo sapiens), P07949 [V804M]; test: Inhibition of RET V804M mutant at 1 uM
Sequence of Proto-oncogene tyrosine-protein kinase receptor Ret (Homo sapiens), P07949 [V804M] (P07949 whole entry V804M): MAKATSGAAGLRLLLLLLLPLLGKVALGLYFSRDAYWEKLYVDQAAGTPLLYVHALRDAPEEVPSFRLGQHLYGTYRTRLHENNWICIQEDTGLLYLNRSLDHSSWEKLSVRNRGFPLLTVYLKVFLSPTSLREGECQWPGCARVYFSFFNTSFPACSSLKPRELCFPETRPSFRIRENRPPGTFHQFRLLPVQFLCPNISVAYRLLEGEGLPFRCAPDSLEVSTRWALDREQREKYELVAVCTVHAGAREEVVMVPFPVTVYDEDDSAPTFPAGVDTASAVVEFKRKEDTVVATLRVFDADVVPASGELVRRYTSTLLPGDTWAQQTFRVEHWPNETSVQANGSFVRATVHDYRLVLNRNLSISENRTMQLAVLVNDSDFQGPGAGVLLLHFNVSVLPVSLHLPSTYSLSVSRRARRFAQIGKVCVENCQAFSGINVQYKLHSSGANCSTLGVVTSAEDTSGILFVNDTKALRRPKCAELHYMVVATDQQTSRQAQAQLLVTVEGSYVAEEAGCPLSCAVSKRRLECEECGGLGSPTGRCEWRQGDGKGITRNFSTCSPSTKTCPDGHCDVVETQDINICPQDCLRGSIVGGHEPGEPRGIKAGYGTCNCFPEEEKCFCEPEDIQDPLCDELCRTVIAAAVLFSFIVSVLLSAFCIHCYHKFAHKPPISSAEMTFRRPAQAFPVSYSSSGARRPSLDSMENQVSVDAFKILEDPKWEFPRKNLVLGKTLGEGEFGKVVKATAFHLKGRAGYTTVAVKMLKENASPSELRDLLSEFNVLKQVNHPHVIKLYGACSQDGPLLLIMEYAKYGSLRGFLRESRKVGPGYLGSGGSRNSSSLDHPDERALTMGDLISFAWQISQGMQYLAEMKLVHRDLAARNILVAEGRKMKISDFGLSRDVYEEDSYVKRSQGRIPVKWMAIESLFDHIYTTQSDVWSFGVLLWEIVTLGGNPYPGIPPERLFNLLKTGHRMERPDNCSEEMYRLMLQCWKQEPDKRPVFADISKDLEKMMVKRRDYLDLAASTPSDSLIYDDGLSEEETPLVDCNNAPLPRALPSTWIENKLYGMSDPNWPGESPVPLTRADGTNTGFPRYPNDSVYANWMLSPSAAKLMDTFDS

[7] = biological target: Cyclin-dependent kinase 11B (Homo sapiens) (UniProt P21127); test: Inhibition of CDC2L1 at 1 uM
Sequence of Cyclin-dependent kinase 11B (Homo sapiens) (P21127 whole entry): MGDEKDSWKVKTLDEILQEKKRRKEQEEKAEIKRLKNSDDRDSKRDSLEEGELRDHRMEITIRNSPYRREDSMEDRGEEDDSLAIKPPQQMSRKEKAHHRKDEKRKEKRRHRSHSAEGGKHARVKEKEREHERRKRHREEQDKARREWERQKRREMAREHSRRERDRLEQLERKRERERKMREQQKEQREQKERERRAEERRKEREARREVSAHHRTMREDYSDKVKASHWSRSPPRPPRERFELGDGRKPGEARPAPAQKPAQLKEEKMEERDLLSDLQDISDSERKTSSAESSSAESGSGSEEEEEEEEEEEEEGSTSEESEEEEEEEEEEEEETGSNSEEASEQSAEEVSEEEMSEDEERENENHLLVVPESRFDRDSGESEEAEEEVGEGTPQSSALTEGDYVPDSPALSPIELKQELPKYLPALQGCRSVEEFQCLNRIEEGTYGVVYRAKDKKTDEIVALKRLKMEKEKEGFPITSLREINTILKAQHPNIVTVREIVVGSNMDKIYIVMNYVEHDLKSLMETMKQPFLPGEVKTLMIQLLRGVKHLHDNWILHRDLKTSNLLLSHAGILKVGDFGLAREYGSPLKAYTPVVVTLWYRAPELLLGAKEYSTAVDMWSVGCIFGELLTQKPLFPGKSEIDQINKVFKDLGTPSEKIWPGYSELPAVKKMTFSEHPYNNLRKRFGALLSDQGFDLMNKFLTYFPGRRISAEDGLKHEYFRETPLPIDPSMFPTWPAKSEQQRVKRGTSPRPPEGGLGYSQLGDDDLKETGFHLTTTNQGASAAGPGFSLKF

[8] = biological target: Rho-associated protein kinase 1 (Homo sapiens) (UniProt Q13464); test: Inhibition of ROCK1 at 1 uM
[9] = biological target: Vascular endothelial growth factor receptor 3 (Homo sapiens) (UniProt P35916); test: Inhibition of FLT4 at 1 uM; summary of the method: as §2
Sequence of Vascular endothelial growth factor receptor 3 (Homo sapiens) (P35916 whole entry): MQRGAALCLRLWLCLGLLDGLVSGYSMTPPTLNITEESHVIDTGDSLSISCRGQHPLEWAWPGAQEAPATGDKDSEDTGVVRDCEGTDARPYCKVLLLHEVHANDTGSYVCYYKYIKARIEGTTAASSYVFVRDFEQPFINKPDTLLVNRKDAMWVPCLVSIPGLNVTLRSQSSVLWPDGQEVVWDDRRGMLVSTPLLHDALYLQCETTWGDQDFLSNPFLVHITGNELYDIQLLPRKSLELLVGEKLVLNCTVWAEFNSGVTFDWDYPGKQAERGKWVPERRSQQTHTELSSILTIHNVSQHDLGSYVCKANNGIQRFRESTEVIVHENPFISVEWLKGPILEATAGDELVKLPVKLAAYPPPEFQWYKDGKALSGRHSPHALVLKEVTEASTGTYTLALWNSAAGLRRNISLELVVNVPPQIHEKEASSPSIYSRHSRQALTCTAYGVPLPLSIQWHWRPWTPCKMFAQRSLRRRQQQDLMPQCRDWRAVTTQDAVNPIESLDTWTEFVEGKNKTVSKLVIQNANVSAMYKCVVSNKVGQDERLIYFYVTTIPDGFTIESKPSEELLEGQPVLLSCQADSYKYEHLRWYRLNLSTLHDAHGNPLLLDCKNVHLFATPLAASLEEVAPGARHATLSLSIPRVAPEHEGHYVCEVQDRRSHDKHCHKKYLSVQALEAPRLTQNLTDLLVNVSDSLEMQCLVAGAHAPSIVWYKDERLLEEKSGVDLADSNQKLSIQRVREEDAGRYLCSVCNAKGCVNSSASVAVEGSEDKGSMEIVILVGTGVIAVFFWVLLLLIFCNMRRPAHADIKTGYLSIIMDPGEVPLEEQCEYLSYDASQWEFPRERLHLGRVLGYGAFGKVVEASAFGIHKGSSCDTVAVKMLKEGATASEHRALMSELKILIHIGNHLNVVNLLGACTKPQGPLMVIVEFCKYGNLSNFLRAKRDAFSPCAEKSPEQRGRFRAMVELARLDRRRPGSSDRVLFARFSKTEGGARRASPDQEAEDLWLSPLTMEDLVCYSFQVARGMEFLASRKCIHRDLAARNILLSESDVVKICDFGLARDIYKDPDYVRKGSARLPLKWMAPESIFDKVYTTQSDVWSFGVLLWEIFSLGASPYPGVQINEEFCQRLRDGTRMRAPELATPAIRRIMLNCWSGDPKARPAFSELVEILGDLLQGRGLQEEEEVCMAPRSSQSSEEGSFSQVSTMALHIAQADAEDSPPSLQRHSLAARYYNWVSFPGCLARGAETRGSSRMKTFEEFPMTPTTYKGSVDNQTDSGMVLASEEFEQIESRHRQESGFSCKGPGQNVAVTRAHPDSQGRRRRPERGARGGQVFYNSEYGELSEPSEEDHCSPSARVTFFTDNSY

[10] = biological target: T3, Aurora kinase A (Homo sapiens) (UniProt O14965); test: Inhibition of AURKA at 1 uM; summary of the method: as §1
T3 sequence (whole entry): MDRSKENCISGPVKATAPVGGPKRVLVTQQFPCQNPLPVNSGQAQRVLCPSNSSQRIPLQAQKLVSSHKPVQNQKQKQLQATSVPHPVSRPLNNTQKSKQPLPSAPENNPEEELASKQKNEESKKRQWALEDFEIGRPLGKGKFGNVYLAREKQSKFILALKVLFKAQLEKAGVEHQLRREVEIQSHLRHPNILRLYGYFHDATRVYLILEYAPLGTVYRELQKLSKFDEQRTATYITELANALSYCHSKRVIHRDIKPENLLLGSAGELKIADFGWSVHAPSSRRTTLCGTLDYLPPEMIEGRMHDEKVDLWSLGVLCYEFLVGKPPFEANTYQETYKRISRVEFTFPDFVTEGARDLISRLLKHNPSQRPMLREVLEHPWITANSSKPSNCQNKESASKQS

[11] = biological target: NT-3 growth factor receptor (Homo sapiens) (UniProt Q16288); test: Inhibition of TRKC at 1 uM
Sequence of NT-3 growth factor receptor (Homo sapiens) (Q16288 32-839 limits assumed): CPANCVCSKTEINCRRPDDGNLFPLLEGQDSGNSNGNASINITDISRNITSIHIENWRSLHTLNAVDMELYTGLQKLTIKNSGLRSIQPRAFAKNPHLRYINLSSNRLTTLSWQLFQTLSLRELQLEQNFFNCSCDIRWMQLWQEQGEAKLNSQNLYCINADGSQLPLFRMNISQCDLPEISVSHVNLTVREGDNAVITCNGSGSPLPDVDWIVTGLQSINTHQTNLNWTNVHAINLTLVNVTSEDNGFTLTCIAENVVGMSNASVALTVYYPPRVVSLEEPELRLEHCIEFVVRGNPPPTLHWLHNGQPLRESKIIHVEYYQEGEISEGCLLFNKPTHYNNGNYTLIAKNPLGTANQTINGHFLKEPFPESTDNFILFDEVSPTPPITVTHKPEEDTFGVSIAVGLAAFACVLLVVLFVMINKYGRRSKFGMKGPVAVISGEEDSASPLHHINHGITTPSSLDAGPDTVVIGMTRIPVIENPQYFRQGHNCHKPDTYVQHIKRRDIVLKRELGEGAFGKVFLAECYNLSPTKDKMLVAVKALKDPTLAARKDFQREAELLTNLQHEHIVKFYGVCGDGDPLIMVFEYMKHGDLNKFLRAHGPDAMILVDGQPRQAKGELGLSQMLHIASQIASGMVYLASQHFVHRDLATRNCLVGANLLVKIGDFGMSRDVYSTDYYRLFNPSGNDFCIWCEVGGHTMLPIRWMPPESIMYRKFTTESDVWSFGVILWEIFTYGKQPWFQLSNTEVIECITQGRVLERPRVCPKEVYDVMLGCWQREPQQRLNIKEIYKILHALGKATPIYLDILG

[12] = biological target: Serine/threonine-protein kinase 16 (Homo sapiens) (UniProt O75716); test: Inhibition of STK16 at 1 uM
[13] = tested on: Fibroblast growth factor receptor 3 (Homo sapiens), P22607 [G697C]; test: Inhibition of FGFR3 G697C mutant at 1 uM
Summary of the method: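 Single-concentration screen using Ambit Bioscience KINOMEscan technology across a panel of 250–400 kinases. Per-kinase inhibition from this screen was summarized as S(90), the fraction of kinases inhibited by more than 90%.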

[14] = biological target: cAMP-dependent protein kinase catalytic subunit beta (Homo sapiens) (UniProt P22694); test: Inhibition of PKAC-beta at 1 uM
[15] = tested on: Tyrosine-protein kinase ABL1 (Homo sapiens), P00519 [H396P]; test: Inhibition of ABL1 H396P mutant at 1 uM; summary of the method: as §1

CN1CCN(c2ccc(-c3cnc4c(c3)N(Cc3cc(Cl)ccc3Cl)CCN4)cn2)CC1
inhibition [1]: < 50% | inhibition [2]: < 50% | inhibition [3]: < 50% | inhibition [4]: < 50% | inhibition [5]: 73% | inhibition [6]: < 50% | inhibition [7]: < 50% | inhibition [8]: < 50% | inhibition [9]: < 50% | inhibition [10]: < 50% | inhibition [11]: < 50% | inhibition [12]: < 50% | inhibition [13]: < 50% | inhibition [14]: < 50% | inhibition [15]: < 50%

CN1CCN(c2ccc(-c3cnc4c(c3)N(Cc3cc(Cl)ccc3C(F)(F)F)CCN4)cn2)CC1
inhibition [1]: < 50% | inhibition [2]: < 50% | inhibition [3]: < 50% | inhibition [4]: < 50% | inhibition [5]: 75% | inhibition [6]: < 50% | inhibition [7]: < 50% | inhibition [8]: < 50% | inhibition [9]: < 50% | inhibition [10]: < 50% | inhibition [11]: < 50% | inhibition [12]: < 50% | inhibition [13]: < 50% | inhibition [14]: < 50% | inhibition [15]: < 50%

CN1CCN(c2ccc(-c3cnc4c(c3)N(Cc3c(F)ccc(F)c3Cl)CCN4)cn2)CC1
inhibition [1]: < 50% | inhibition [2]: < 50% | inhibition [3]: < 50% | inhibition [4]: < 50% | inhibition [5]: 83% | inhibition [6]: < 50% | inhibition [7]: < 50% | inhibition [8]: < 50% | inhibition [9]: < 50% | inhibition [10]: < 50% | inhibition [11]: < 50% | inhibition [12]: < 50% | inhibition [13]: < 50% | inhibition [14]: < 50% | inhibition [15]: 85%

O=C(c1ccc(-c2cnc3c(c2)N(Cc2cc(Cl)ccc2C(F)(F)F)CCN3)cc1)N1CCC(N2CCCC2)CC1
inhibition [2]: < 50% | inhibition [3]: < 50% | inhibition [4]: < 50% | inhibition [5]: 98.7% | inhibition [9]: 84.5% | inhibition [10]: 69.5% | inhibition [11]: < 50% | inhibition [12]: < 50% | inhibition [13]: < 50% | inhibition [14]: < 50% | inhibition [15]: < 50%

COC1CCN(C(=O)c2ccc(-c3cnc4c(c3)N(Cc3cc(Cl)ccc3C(F)(F)F)CCN4)cc2)CC1
inhibition [2]: < 50% | inhibition [3]: < 50% | inhibition [4]: < 50% | inhibition [5]: 93.2% | inhibition [9]: < 50% | inhibition [10]: < 50% | inhibition [11]: < 50% | inhibition [12]: < 50% | inhibition [13]: < 50% | inhibition [14]: < 50% | inhibition [15]: < 50%

FC(F)(F)c1ccc(Cl)cc1CN1CCNc2ncc(-c3ccnc(N4CCNCC4)c3)cc21
inhibition [1]: < 50% | inhibition [2]: < 50% | inhibition [3]: < 50% | inhibition [4]: 76% | inhibition [5]: 88% | inhibition [6]: 76% | inhibition [7]: < 50% | inhibition [8]: < 50% | inhibition [9]: < 50% | inhibition [10]: 68% | inhibition [11]: < 50% | inhibition [12]: < 50% | inhibition [13]: < 50% | inhibition [14]: < 50% | inhibition [15]: < 50%

CN1CCN(c2ccc(-c3cnc4c(c3)N(Cc3cc(F)ccc3F)CCN4)cn2)CC1
inhibition [1]: < 50% | inhibition [2]: < 50% | inhibition [3]: < 50% | inhibition [4]: < 50% | inhibition [5]: 86.4% | inhibition [6]: < 50% | inhibition [7]: < 50% | inhibition [8]: < 50% | inhibition [9]: < 50% | inhibition [10]: < 50% | inhibition [11]: < 50% | inhibition [12]: < 50% | inhibition [13]: < 50% | inhibition [14]: < 50% | inhibition [15]: 58.5%

O=C(c1ccc(-c2cnc3c(c2)N(Cc2cc(Cl)ccc2C(F)(F)F)CCN3)cc1)N1CCCCC1
inhibition [2]: < 50% | inhibition [3]: < 50% | inhibition [4]: < 50% | inhibition [5]: 79.3% | inhibition [9]: < 50% | inhibition [10]: < 50% | inhibition [11]: < 50% | inhibition [12]: < 50% | inhibition [13]: < 50% | inhibition [14]: < 50% | inhibition [15]: < 50%

CC(=O)N1CCN(c2cc(-c3cnc4c(c3)N(Cc3cc(Cl)ccc3C(F)(F)F)CCN4)ccn2)CC1
inhibition [1]: < 50% | inhibition [2]: < 50% | inhibition [3]: < 50% | inhibition [4]: < 50% | inhibition [5]: 88% | inhibition [6]: < 50% | inhibition [7]: < 50% | inhibition [8]: < 50% | inhibition [9]: < 50% | inhibition [10]: 68% | inhibition [11]: < 50% | inhibition [12]: < 50% | inhibition [13]: < 50% | inhibition [14]: < 50% | inhibition [15]: < 50%

O=C(O)c1ccc(-c2cnc3c(c2)N(Cc2cc(Cl)ccc2C(F)(F)F)CCN3)cc1
inhibition [2]: < 50% | inhibition [3]: < 50% | inhibition [4]: < 50% | inhibition [5]: < 50% | inhibition [9]: < 50% | inhibition [10]: 80.2% | inhibition [11]: < 50% | inhibition [12]: < 50% | inhibition [13]: < 50% | inhibition [14]: < 50% | inhibition [15]: < 50%

Source: ChEMBL document CHEMBL1165965, “Synthesis and structure-activity relationships of 1,2,3,4-tetrahydropyrido[2,3-b]pyrazines as potent and selective inhibitors of the anaplastic lymphoma kinase” (Bioorg Med Chem, 2010)
